Numbered stars: 1 amine (or outer) side, 2 acyl side, 3 side chain; on linkers, the order of the positions; unused ones are H or OH. Bridge positions count the residues as written; N and C are the ends. Square brackets hold non-standard residues; d marks the D form. Peptide text beside a SMILES is read from it. X3 = CC(C)(C)[C@H]1CC[C@@H](C(=O)[*:2])N1[*:1]; X1 = CC(C)(C)C1CC[C@@H](C(=O)[*:2])N1[*:1]; Mpa = O=C(O)CCS
Experiments:
Rattus norvegicus [1] = species on record: Rattus norvegicus; assay: Effective concentration in rat in the absence of Magnesium; type: functional, organism-based
Summary of the method: (§1)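 Isolated uterus from estrogen-primed rats (24-48 h) in Munsick solution, either without magnesium or with 1 mM Mg2+. Antagonist added 1 min before a standard oxytocin dose. EC50 is the concentration that cuts the response to a 2x agonist dose down to that of dose x; pA2 is its negative log. Uteri from 3-5 rats.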

Rattus norvegicus [2] = species on record: Rattus norvegicus; assay: Effective concentration in rat in the presence of 1 mM of Magnesium; type: functional, organism-based; summary of the method: as §1
Rattus norvegicus [3] = species on record: Rattus norvegicus; assay: Compound was evaluated for the pressor activity in rat; type: functional
Summary of the method: (§2)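 Male rats (220-260 g) under urethane, pretreated with phenoxybenzamine in two doses. Femoral vein cannulated for dosing and carotid artery for blood pressure. After about 30 min stabilization, i.v. bolus doses of standard or analogue given in random order. Standard curve spanned 2 × 10-5 - 2 × 10-4 mg/kg. Activity set against the standard, 3-4 animals per analogue.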

Rattus norvegicus [4] = species on record: Rattus norvegicus; assay: In Vitro evaluation for the uterotonic activity in rat in the absence of Magnesium; type: functional
Summary of the method: (§3)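 Isolated uterus from rats estrogenized 24-48 h beforehand, in Munsick solution without magnesium or with 1 mM Mg2+, oxytocin as standard. Single doses given in random order with bath changed after each response and at least 5 min between doses; cumulative doubling doses given at 1-min intervals. IU/mg from threshold doses against standard, EC50 from the curves. Uteri from 3-5 rats.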

Rattus norvegicus [5] = species on record: Rattus norvegicus; assay: In Vitro evaluation for the uterotonic activity in rat in the presence of 1 mM of Magnesium; type: functional; summary of the method: as §3
Oxytocin receptor = target: T1, Oxytocin receptor (Rattus norvegicus, UniProt P70536); assay: Binding affinity against oxytocin receptor
T1 sequence (P70536 whole entry): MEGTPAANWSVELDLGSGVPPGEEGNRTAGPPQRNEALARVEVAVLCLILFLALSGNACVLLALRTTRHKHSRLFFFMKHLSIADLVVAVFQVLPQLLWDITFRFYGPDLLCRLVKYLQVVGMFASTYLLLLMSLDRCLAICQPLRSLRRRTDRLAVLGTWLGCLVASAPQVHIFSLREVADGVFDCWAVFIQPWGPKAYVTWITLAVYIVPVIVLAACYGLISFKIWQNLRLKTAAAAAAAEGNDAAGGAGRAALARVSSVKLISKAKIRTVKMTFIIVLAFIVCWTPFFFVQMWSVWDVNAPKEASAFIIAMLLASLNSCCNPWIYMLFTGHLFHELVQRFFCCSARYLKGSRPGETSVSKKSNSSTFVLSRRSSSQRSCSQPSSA
Summary of the method: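 Crude rat uterine membrane fraction incubated with [3H]oxytocin (2 nM) plus peptide at 0.1-10000 nM, 30 min at 35 °C. Buffer was 50 mM HEPES pH 7.6 with 10 mM MnCl2 and 1 mg/mL bovine serum albumin. Bound and free separated by rapid filtration.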

Rattus norvegicus [6] = species on record: Rattus norvegicus; assay: Compound was evaluated for the pressor activity; type: functional; summary of the method: as §2

| EC50 (Rattus norvegicus [1]) | EC50 (Rattus norvegicus [2]) | Ki (Oxytocin receptor) | SMILES | Activity (Rattus norvegicus [3]) | Activity (Rattus norvegicus [4]) | Activity (Rattus norvegicus [5]) | Activity (Rattus norvegicus [6]) |
| --- | --- | --- | --- | --- | --- | --- | --- |
| 0.05 µM | 0.075 µM | 0.24 µM | CC[C@H](C)[C@@H]1NC(=O)[C@H](Cc2ccc(O)cc2)NC(=O)CCSSC[C@@H](C(=O)N2C(C(C)(C)C)CC[C@H]2C(=O)N[C@@H](CC(C)C)C(=O)NCC(N)=O)NC(=O)[C@H](CC(N)=O)NC(=O)[C@H](CCC(N)=O)NC1=O (stereo partly specified) ([Mpa]YIQNC[X1]LG-NH2; disulfide 1-6) | 0 IU/mg | 6.1 IU mg-1 | 3 IU mg-1 |  |
|  |  | 0.0032 µM | CC[C@H](C)[C@@H]1NC(=O)[C@H](Cc2ccc(O)cc2)NC(=O)CCSSC[C@@H](C(=O)N2CCC[C@H]2C(=O)N[C@@H](CC(C)C)C(=O)NCC(N)=O)NC(=O)[C@H](CC(N)=O)NC(=O)[C@H](CCC(N)=O)NC1=O [DEMOXYTOCIN] |  | 837 IU mg-1 | 760 IU mg-1 | 1.5 IU/mg |
|  |  |  | CC[C@H](C)[C@@H]1NC(=O)[C@H](Cc2ccc(O)cc2)NC(=O)[C@@H](N)CSSC[C@@H](C(=O)N2[C@H](C(=O)N[C@@H](CC(C)C)C(=O)NCC(N)=O)CC[C@@H]2C(C)(C)C)NC(=O)[C@H](CC(N)=O)NC(=O)[C@H](CCC(N)=O)NC1=O (H-CYIQNC[X3]LG-NH2; disulfide 1-6) [listing 1 of 2 here] | 0 IU/mg | 1.8 IU mg-1 | 0.5 IU mg-1 |  |
| 0.15 µM | 0.45 µM | 1.43 µM | CC[C@H](C)[C@@H]1NC(=O)[C@H](Cc2ccc(O)cc2)NC(=O)[C@@H](N)CSSC[C@@H](C(=O)N2[C@H](C(=O)N[C@@H](CC(C)C)C(=O)NCC(N)=O)CC[C@@H]2C(C)(C)C)NC(=O)[C@H](CC(N)=O)NC(=O)[C@H](CCC(N)=O)NC1=O (H-CYIQNC[X3]LG-NH2; disulfide 1-6) [listing 2 of 2 here] |  |  |  |  |
| 0.0006 µM | 0.0005 µM |  | CC[C@H](C)[C@@H]1NC(=O)[C@H](Cc2ccc(O)cc2)NC(=O)[C@@H](N)CSSC[C@@H](C(=O)N2CCC[C@H]2C(=O)N[C@@H](CC(C)C)C(=O)NCC(N)=O)NC(=O)[C@H](CC(N)=O)NC(=O)[C@H](CCC(N)=O)NC1=O [OXYTOCIN] | 5 IU/mg | 450 IU mg-1 | 450 IU mg-1 |  |
